According to ChEMBL document CHEMBL1142947, “Gallium(III) and iron(III) complexes of alpha-N-heterocyclic thiosemicarbazones: synthesis, characterization, cytotoxicity, and interaction with ribonucleotide reductase” (J Med Chem, 2007):

What was measured:
41M = assay: Cytotoxicity against human 41M cells after 96 hrs by MTT assay; assay type: cell-based
Method in brief: (§1)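 Adherent cells grown in MEM with 10% heat-inactivated FBS, 1 mM sodium pyruvate, 4 mM L-glutamine and nonessential amino acids at 37 °C, 5% CO2. Seeded at 4 × 10^3 cells/well and preincubated 24 h. Exposed 96 h to DMSO stocks serially diluted in medium (DMSO ≤0.5%). MTT added for 4 h, formazan dissolved in DMSO, read at 550 nm (ref 690 nm). IC50 interpolated from T/C curves; ≥3 independent experiments, six cultures per concentration.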

[1] = Cytotoxicity against human SKBR3 cells after 96 hrs by MTT assay; assay type: cell-based; details: SK-BR-3, 96 h; method in brief: as §1
[2] = target: T1, Ribonucleoside-diphosphate reductase subunit M2 (Mus musculus) (UniProt P11157); assay: Effect on mouse ribonucleotide reductase R2 protein measured by tyrosyl radical concentration in anaerobic condition at 3 mM, 298 K after 1 min
T1 sequence (whole entry): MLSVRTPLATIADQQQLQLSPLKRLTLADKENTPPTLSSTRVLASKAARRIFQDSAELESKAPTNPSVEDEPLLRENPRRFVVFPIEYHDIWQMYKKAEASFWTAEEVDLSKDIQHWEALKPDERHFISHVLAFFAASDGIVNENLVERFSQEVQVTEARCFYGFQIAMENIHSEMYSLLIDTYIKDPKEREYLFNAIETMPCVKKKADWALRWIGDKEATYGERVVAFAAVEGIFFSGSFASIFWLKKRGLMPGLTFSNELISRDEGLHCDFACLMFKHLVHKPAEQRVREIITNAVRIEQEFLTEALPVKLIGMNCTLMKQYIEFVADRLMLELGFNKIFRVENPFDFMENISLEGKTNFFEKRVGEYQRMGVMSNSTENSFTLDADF
Method in brief: (§2)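 Run in an anaerobic tent with argon-bubbled, vacuum-degassed buffer (50 mM Tris/HCl pH 7.6, 100 mM KCl) and solutions. Protein degassed and diluted to a final 30 µM R2 monomer with 30 µM compound (from 3 mM stocks), 1% DMSO and 1 mM DTT freshly prepared. Incubated at 298 K for 1, 15 and 1005 min total; tyrosyl radical measured by EPR at 77 K.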

[3] = target: T1, Ribonucleoside-diphosphate reductase subunit M2 (Mus musculus); assay: Effect on mouse ribonucleotide reductase R2 protein measured by tyrosyl radical concentration in aerobic condition at 30-33 µM, 298 K after 15 mins
[4] = target: T1, Ribonucleoside-diphosphate reductase subunit M2 (Mus musculus); assay: Effect on mouse ribonucleotide reductase R2 protein measured by tyrosyl radical concentration in anaerobic condition at 3 mM, 298 K after 15 mins; method in brief: as §2
[5] = target: T1, Ribonucleoside-diphosphate reductase subunit M2 (Mus musculus); assay: Effect on mouse ribonucleotide reductase R2 protein measured by tyrosyl radical concentration in aerobic condition at 3 mM, 298 K after 1005 mins
Method in brief: (§3)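 Reconstituted purified mouse R2 diluted to 30 µM monomer in 50 mM Tris/HCl pH 7.6, 100 mM KCl. Compound added from 3 mM stock (DMSO, or water for nitrates) to a final 30–33 µM (1:1 with monomer), about 1% DMSO, plus 1 mM DTT, under air at 298 K. Samples frozen in liquid nitrogen after each incubation; tyrosyl radical quantified by X-band EPR at 40 K.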

[6] = target: T1, Ribonucleoside-diphosphate reductase subunit M2 (Mus musculus); assay: Effect on mouse ribonucleotide reductase R2 protein measured by tyrosyl radical concentration in anaerobic condition at 3 mM, 298 K after 1005 mins; method in brief: as §2
[7] = target: T1, Ribonucleoside-diphosphate reductase subunit M2 (Mus musculus); assay: Effect on mouse ribonucleotide reductase R2 protein measured by tyrosyl radical concentration in aerobic condition at 3 mM, 298 K after 1 min; method in brief: as §3

Activity [2]	Activity [3]	Activity [4]	Activity [5]	Activity [6]	Activity [7]	SMILES	IC50 (41M)	IC50 [1]
–	–	–	–	–	–	C/C(=N\NC(=S)N(C)C)c1cnccn1	0.073 nM	1.4 nM
8.5 µM	7 µM	0 µM	0.5 µM	0 µM	17.2 µM	C/C(=N\NC(=S)N(C)C)c1ccccn1	0.22 nM	2.7 nM
–	–	–	–	–	–	C/C(=N\NC(=S)N1CCCC1)c1ccccn1	0.36 nM	3.1 nM
–	–	–	–	–	–	C/C(=N\NC(=S)N1CCCC1)c1cnccn1	1.1 nM	5 nM
–	–	–	–	–	–	C/C(=N\NC(=S)N1CCCCC1)c1cnccn1	0.41 nM	2.2 nM
